Test results published in ChEMBL document CHEMBL1909596, “Synthesis and evaluation of chromenyl barbiturates and thiobarbiturates as potential antitubercular agents” (Bioorg Med Chem Lett, 2011).
≈ marks a conversion by molar mass, not a printed value.

System: not listed separately
Assay: Cytotoxicity against african green monkey Vero cells after 72 hrs by celltiter-glo luminescent cell viability assay
Type: cell-based
Details: chlorocebus sabaeus
In short: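 VERO cells exposed to compounds for 72 h. Viability read from ATP content by luminescence. CC50 derived by curve fitting of dose–response curves.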
With `Cc1cc(=O)oc2c(C)c3occ(C=C4C(=O)NC(=O)NC4=O)c(=O)c3cc12` the CC50 at 72 h was 14.3 µg/mL (≈ 37.5 µM).

System: not listed separately
Assay: Selectivity index, ratio of CC50 african green monkey Vero cells to IC90 for Mycobacterium tuberculosis H37Rv ATCC 27294
Type: toxicity, cell-based
Details: not given
In short: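 SI calculated as VERO CC50 (72 h luminescent ATP viability assay, curve-fitted) divided by the MABA MIC (90% fluorescence reduction endpoint) for H37Rv.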
`Cc1cc(=O)oc2c(C)c3occ(C=C4C(=O)NC(=O)NC4=O)c(=O)c3cc12` showed a selectivity ratio of 2.41.

System: Mycobacterium tuberculosis
Assay: Antimycobacterial activity against Mycobacterium tuberculosis H37Rv ATCC 27294 by microplate alamar blue assay
Type: functional, organism-based
Details: not given
In short: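 Strain grown in BACTEC 12B medium, broth microdilution with Alamar Blue read-out (TAACF protocol). Primary screen at 6.25 µg/mL; compounds reaching ≥90% growth inhibition retested in 10 twofold dilutions, typically from 100. MIC taken as the lowest concentration giving 90% fluorescence reduction relative to controls. Fluorescent compounds tested in BACTEC 460 radiometric system instead. Rifampin control.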
Compound `Cc1cc(=O)oc2c(C)c3occ(C=C4C(=O)NC(=O)NC4=O)c(=O)c3cc12` has an IC50 of 4.71 µg/mL (≈ 12.4 µM) and an IC90 of 5.9 µg/mL (≈ 15.5 µM). `Cc1c(C(=O)c2ccc(Br)cc2)oc2cc3occ(C=C4C(=O)NC(=O)NC4=O)c(=O)c3cc12` showed an IC50 of 38.5 µg/mL (≈ 73.9 µM) and an IC90 of 55.4 µg/mL (≈ 106 µM). Compound `COc1ccc(C(=O)c2oc3cc4occ(C=C5C(=O)NC(=S)NC5=O)c(=O)c4cc3c2C)cc1` has an IC50 of over 100 µg/mL and an IC90 of over 100 µg/mL. Compound `Cc1c(C(=O)c2ccc(-c3ccccc3)cc2)oc2cc3occ(C=C4C(=O)NC(=O)NC4=O)c(=O)c3cc12` has an IC50 of over 100 µg/mL and an IC90 of over 100 µg/mL. `Cc1c(C(=O)c2ccccc2)oc2cc3occ(C=C4C(=O)NC(=S)NC4=O)c(=O)c3cc12` showed an IC50 of over 100 µg/mL and an IC90 of over 100 µg/mL. Compound `Cc1ccc(C(=O)c2oc3cc4occ(C=C5C(=O)NC(=O)NC5=O)c(=O)c4cc3c2C)cc1` has an IC50 of 55.2 µg/mL (≈ 121 µM) and an IC90 of 84.7 µg/mL (≈ 186 µM). In the case of `COc1ccc(C(=O)c2oc3cc4occ(C=C5C(=O)NC(=O)NC5=O)c(=O)c4cc3c2C)cc1`, the IC50 is reported as over 100 µg/mL and the IC90 is reported as over 100 µg/mL. Work on `Cc1c(C(=O)c2ccc(Cl)cc2)oc2cc3occ(C=C4C(=O)NC(=S)NC4=O)c(=O)c3cc12` yielded an IC50 of 42 µg/mL (≈ 85.3 µM) and an IC90 of 63.8 µg/mL (≈ 129 µM). `Cc1cc(=O)oc2cc3occ(C=C4C(=O)NC(=O)NC4=O)c(=O)c3cc12` gave an IC50 of over 100 µg/mL and an IC90 of over 100 µg/mL. `NC(=O)c1cnccn1` [PYRAZINAMIDE] showed an IC90 of over 20 µg/mL. With `Cc1c(C(=O)c2ccc(Cl)cc2)oc2cc3occ(C=C4C(=O)NC(=O)NC4=O)c(=O)c3cc12` the IC50 was 65.1 µg/mL (≈ 136 µM) and the IC90 was 93 µg/mL (≈ 195 µM). Compound `Cc1cc(=O)oc2cc3occ(C=C4C(=O)NC(=S)NC4=O)c(=O)c3cc12` has an IC50 of over 100 µg/mL and an IC90 of over 100 µg/mL.
